What is called Ki is a dissociation constant, usually derived from enzyme kinetics or from competition with a known ligand.

The results in this text go back to ChEMBL document CHEMBL3351530, “Analysis of subpocket selectivity and identification of potent selective inhibitors for matriptase and matriptase-2” (J Med Chem, 2014).

Assay [1] deals with T1, Suppressor of tumorigenicity 14 protein (Homo sapiens, UniProt Q9Y5Y6).
T1 sequence (Q9Y5Y6 whole entry): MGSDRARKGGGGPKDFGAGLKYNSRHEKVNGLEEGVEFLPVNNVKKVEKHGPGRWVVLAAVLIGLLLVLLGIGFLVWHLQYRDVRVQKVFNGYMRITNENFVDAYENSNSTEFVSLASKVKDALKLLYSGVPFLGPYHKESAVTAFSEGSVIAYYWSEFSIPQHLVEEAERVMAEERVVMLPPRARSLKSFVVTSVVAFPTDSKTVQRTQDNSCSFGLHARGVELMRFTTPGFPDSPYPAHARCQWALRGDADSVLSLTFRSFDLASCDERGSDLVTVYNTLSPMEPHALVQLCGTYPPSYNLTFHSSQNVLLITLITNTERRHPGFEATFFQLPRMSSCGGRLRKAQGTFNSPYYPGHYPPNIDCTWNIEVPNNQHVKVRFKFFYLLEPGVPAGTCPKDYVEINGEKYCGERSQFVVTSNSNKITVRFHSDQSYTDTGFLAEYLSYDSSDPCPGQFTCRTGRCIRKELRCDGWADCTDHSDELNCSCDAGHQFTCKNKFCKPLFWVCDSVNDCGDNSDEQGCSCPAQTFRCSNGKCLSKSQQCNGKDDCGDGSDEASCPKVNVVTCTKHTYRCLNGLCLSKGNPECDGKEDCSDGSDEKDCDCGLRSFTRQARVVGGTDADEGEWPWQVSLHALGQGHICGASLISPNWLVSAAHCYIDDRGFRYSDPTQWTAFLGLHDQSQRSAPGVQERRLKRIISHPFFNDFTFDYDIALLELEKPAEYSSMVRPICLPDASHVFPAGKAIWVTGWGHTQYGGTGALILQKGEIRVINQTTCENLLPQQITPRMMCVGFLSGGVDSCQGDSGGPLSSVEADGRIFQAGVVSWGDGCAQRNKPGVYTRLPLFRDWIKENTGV
In words: Inhibition of human recombinant matriptase using Boc-Gln-Ala-Arg-AMC as substrate by microplate reader analysis. In outline: (§1)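 Recombinant human matriptase (aa 596−[…]) or matriptase-2 (aa 78−811), active-site titrated with MUGB; 1 nM enzyme at room temperature in 50 mM Tris-HCl, 15 mM NaCl, pH 7.4. AMC release read at 360/441 nm. If inhibition occurred at I/E = 10, Ki came from a Morrison fit; otherwise from substrate-velocity curves fitted to the best reversible model. At least 3 runs in duplicate, mean ± SD.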

The target in assay [2] is T2, Transmembrane protease serine 6 (Homo sapiens, UniProt Q8IU80).
T2 sequence (Q8IU80 whole entry): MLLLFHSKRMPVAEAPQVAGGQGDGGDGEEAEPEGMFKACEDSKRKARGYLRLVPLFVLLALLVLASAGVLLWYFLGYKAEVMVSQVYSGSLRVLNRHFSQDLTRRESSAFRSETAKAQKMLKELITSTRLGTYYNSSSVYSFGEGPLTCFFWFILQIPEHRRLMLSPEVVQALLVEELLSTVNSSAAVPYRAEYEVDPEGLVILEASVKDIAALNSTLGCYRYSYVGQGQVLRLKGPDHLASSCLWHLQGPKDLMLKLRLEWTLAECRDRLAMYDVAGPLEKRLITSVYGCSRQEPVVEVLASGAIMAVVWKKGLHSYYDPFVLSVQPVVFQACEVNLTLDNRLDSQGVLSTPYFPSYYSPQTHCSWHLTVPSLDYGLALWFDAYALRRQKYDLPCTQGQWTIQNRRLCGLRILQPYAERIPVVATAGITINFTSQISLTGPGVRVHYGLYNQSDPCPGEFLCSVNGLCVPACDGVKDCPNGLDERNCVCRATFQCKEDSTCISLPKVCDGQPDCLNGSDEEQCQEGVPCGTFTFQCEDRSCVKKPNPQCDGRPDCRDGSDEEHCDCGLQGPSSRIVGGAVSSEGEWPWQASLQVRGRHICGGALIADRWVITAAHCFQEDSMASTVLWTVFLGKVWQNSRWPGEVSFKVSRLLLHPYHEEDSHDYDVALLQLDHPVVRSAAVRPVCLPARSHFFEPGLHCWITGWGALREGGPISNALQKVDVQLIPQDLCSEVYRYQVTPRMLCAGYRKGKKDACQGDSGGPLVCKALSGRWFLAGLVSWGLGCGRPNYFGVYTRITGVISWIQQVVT
The assay is described as follows: Inhibition of human recombinant matriptase-2 using Boc-Gln-Ala-Arg-AMC as substrate by microplate reader analysis. In outline:
as §1

For assay [3], the species on record is Homo sapiens. In words: Selectivity ratio of Ki for human recombinant matriptase-2 to Ki for human recombinant matriptase.
The species entered for assay [4] is Homo sapiens. In words: Selectivity ratio of Ki for human recombinant matriptase to Ki for human recombinant matriptase-2.

The structures appear in SMILES notation.

For the compound `C[C@H](NC(=O)[C@H](CCCCN)NC(=O)[C@@H](N)Cc1ccc(O)cc1)C(=O)N[C@@H](CCCNC(=N)N)C(=O)c1nc2ccccc2s1`, the Ki in assay [1] was found to be 0.89 nM; in assay [2], 20.8 nM. The Ratio Ki in the assay filed under Homo sapiens [3] was determined as 23.

Regarding `N=C(N)NCCC[C@H](NC(=O)[C@@H]1CCCN1C(=O)[C@H](CC(N)=O)NC(=O)[C@@H](N)CCCNC(=N)N)C(=O)c1nc2ccccc2s1`, the Ki came to 0.91 nM in assay [1] and 47.8 nM in assay [2]. Also, in the assay filed under Homo sapiens [3], the Ratio Ki came out at 49.

In the case of `N=C(N)NCCC[C@H](NC(=O)[C@@H](N)Cc1c[nH]c2ccccc12)C(=O)N[C@@H](CCC(=O)O)C(=O)N[C@@H](CCCNC(=N)N)C(=O)c1nc2ccccc2s1`, the Ki came out at 14.7 nM in assay [1] and 46.8 nM in assay [2]. In addition, the Ratio Ki in the assay filed under Homo sapiens [3] came to 3.

For the compound `N=C(N)NCCC[C@H](NC(=O)[C@@H]1CCCN1C(=O)[C@H](CCC(N)=O)NC(=O)[C@@H](N)CCCNC(=N)N)C(=O)c1nc2ccccc2s1`, the results for the Ki in assay [1] and in assay [2] were 0.061 nM and 7.8 nM, respectively. For the same compound, in the assay filed under Homo sapiens [3], the Ratio Ki was determined as 128.

Take `CC(C)[C@H](NC(=O)[C@H](Cc1ccc(O)cc1)NC(=O)[C@@H](N)Cc1ccc(O)cc1)C(=O)N[C@@H](CCCNC(=N)N)C(=O)c1nc2ccccc2s1`: the Ratio Ki is 13 in the assay listed under Homo sapiens [4] and 0.08 in the assay filed under Homo sapiens [3]. Moreover, the Ki amounted to 31.5 nM in assay [1] and 2.56 nM in assay [2].

For the compound `C[C@H](NC(=O)[C@H](Cc1ccc(O)cc1)NC(=O)[C@@H](N)CCCNC(=N)N)C(=O)N[C@@H](CCCNC(=N)N)C(=O)c1nc2ccccc2s1`, the Ki in assay [1] turned out to be 0.14 nM; in assay [2], 6.3 nM. Moreover, the Ratio Ki in the assay listed under Homo sapiens [3] worked out at 45.

For `CC(C)C[C@H](N)C(=O)N[C@@H](CCC(N)=O)C(=O)N[C@@H](C)C(=O)N[C@@H](CCCNC(=N)N)C(=O)c1nc2ccccc2s1`, the values for the Ki in assay [1] and in assay [2] were 0.15 nM and 13.5 nM, respectively. Further, the Ratio Ki in the assay filed under Homo sapiens [3] stood at 90.

Turning to `CC(C)C[C@H](NC(=O)[C@@H](N)CCCNC(=N)N)C(=O)N[C@@H](CO)C(=O)N[C@@H](CCCNC(=N)N)C(=O)c1nc2ccccc2s1`, the Ki stood at 1.4 nM in assay [1] and 2.48 nM in assay [2]. The Ratio Ki in the assay filed under Homo sapiens [3] is 1.79.

Take `C[C@H](NC(=O)[C@H](CCCNC(=N)N)NC(=O)[C@@H](N)CCCNC(=N)N)C(=O)N[C@@H](CCCNC(=N)N)C(=O)c1nc2ccccc2s1`: the Ki was found to be 0.72 nM in assay [1] and 15.4 nM in assay [2]. Moreover, the Ratio Ki in the assay filed under Homo sapiens [3] was found to be 22.

For `C[C@H](NC(=O)[C@H](CCC(N)=O)NC(=O)[C@@H](N)CO)C(=O)N[C@@H](CCCNC(=N)N)C(=O)c1nc2ccccc2s1`, the Ki was 0.092 nM in assay [1] and 34.8 nM in assay [2]. In addition, the Ratio Ki in the assay listed under Homo sapiens [3] was found to be 378.

As to `N=C(N)NCCC[C@H](NC(=O)[C@H](Cc1ccc(O)cc1)NC(=O)[C@H](CS)NC(=O)[C@@H](N)Cc1c[nH]c2ccccc12)C(=O)c1nc2ccccc2s1`, the figures for the Ratio Ki in the assay filed under Homo sapiens [4] and in the assay listed under Homo sapiens [3] were 8 and 0.13, respectively. The results for the Ki in assay [1] and in assay [2] were 7.98 nM and 1.03 nM, respectively.

`C[C@H](NC(=O)[C@H](CC(N)=O)NC(=O)[C@@H](N)CCCCN)C(=O)N[C@@H](CCCNC(=N)N)C(=O)c1nc2ccccc2s1`: the Ki stood at 0.45 nM in assay [1] and 24.8 nM in assay [2]. The Ratio Ki in the assay filed under Homo sapiens [3] was 62.

For `CC(C)C[C@H](N)C(=O)N[C@@H](Cc1c[nH]c2ccccc12)C(=O)N[C@@H](Cc1c[nH]c2ccccc12)C(=O)N[C@@H](CCCNC(=N)N)C(=O)c1nc2ccccc2s1`, the Ratio Ki in the assay listed under Homo sapiens [4] came out at 2; in the assay filed under Homo sapiens [3] it was 0.63. Moreover, the Ki in assay [1] was 3.22 nM; in assay [2] it was 1.98 nM.

Take `N=C(N)NCCC[C@H](NC(=O)[C@H](Cc1ccc(O)cc1)NC(=O)[C@H](CCC(N)=O)NC(=O)[C@@H](N)CCCNC(=N)N)C(=O)c1nc2ccccc2s1`: the values for the Ki in assay [1] and in assay [2] were 0.18 nM and 0.74 nM, respectively. The Ratio Ki in the assay listed under Homo sapiens [3] is 4.

Consider `N=C(N)NCCC[C@H](NC(=O)[C@H](Cc1ccccc1)NC(=O)[C@H](CCC(N)=O)NC(=O)[C@@H](N)CCCNC(=N)N)C(=O)c1nc2ccccc2s1`, for which the Ki in assay [1] stood at 0.23 nM; in assay [2] it was 1.4 nM. Also, in the assay listed under Homo sapiens [3], the Ratio Ki was found to be 6.
